In one assay the target is Chymotrypsinogen A (Bos taurus, UniProt P00766). The assay can be described thus: Compound was tested for Inhibition of Chymotrypsinogen. The method in brief:
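Chymotrypsin hydrolysis of glutaryl-L-Phe p-nitroanilide followed photometrically. Km of substrate and Ki of reversible inhibitors from Lineweaver–Burk double-reciprocal plots, Ki from replots of Km(app)/Vmax vs [I]; slopes and intercepts by linear regression. Test compounds added in methanol (<5% of final volume).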

In assay [1] the target is T1, Dipeptidyl peptidase 1 (Homo sapiens, UniProt P53634). The assay can be described thus: Compound was tested for Inhibition of Dipeptidyl aminopeptidase 1. The method in brief: (§1)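 Cathepsin C diluted 1:200 daily in ice-cold 50 mM citrate pH 5 with 10 mM cysteamine. Gly-Phe p-nitroanilide hydrolysis at 37 °C read at 405 nm (Δε 9900 M⁻¹ cm⁻¹), started by adding substrate to prewarmed enzyme/inhibitor. Irreversible inhibition: enzyme preincubated with varied inhibitor levels, aliquots diluted into substrate over time. k_app from ln(% activity) vs time; Ki and k2 from 1/k_app vs 1/[I].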

The nature of assay [2]: Compound was tested for Inhibition of leucine aminopeptidase-C.
Assay [3] in a line: Compound was tested for Inhibition of Leucine aminopeptidase-M.
Assay [4] can be described thus: Compound was tested for Inhibition of Leucine aminopeptidase-M; NI is No inhibition at 40 mM.
Assay [5] deals with T1, Dipeptidyl peptidase 1. The assay can be described thus: Compound was tested for Inhibition of dipeptidyl Dipeptidyl aminopeptidase 1. Put shortly:
as §1

The target in another assay is T2, Papain (Carica papaya, UniProt P00784).
T2 sequence (P00784 whole entry): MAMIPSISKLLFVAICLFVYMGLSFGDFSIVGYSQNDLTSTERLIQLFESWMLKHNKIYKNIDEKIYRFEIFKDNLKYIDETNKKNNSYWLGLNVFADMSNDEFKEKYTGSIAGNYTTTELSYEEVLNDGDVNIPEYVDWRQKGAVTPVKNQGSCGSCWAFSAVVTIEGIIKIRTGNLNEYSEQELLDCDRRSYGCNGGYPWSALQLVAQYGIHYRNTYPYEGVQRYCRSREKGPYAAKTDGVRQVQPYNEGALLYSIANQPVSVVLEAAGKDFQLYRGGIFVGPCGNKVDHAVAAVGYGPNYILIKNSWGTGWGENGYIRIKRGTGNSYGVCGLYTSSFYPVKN
Nature of the assay: Compound was tested for Inhibition of Papain. Put shortly: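 Papain activated 45 min at 25 °C in 50 mM phosphate pH 6.2 with 1 mM EDTA and 0.25 mM cysteine, made fresh daily. N-Cbz-Gly p-nitrophenyl ester hydrolysis at 25 °C read at 340 nm (Δε 6000 M⁻¹ cm⁻¹), corrected for nonenzymic hydrolysis. Compounds in acetonitrile or DMF, final <2.5% v/v. Reversible Ki by Lineweaver–Burk; irreversible Ki and k2 by Kitz–Wilson.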

A word on the Ki: it is the equilibrium dissociation constant of an inhibitor or competing ligand from its target. Lower therefore signals tighter binding.

Where a SMILES comes first, the peptide text is derived from it.

T1 sequence (P53634 25-134 limits assumed): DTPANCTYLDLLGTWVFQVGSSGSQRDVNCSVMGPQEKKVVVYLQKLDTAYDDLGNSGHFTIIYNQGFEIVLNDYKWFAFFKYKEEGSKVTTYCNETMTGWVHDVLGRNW
T1 sequence (P53634 231-394 limits assumed): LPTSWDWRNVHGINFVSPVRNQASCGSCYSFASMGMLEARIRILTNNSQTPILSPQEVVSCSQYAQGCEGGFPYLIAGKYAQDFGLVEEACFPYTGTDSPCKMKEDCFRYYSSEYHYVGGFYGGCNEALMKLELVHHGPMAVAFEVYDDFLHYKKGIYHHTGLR
T1 sequence (P53634 395-463 limits assumed): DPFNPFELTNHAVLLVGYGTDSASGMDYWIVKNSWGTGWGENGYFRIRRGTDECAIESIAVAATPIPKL

As to `CC(=O)NC(Cc1ccccc1)C(N)=O` (stereo not drawn), the inhibition constant (Ki) at Chymotrypsinogen A turned out to be 13.9 mM. As for `COC(=O)/C=C/C(Cc1ccccc1)NC(C)=O` (stereo not drawn), on Chymotrypsinogen A, the Ki stood at 30.8 mM. Consider `N#CC(Cc1ccccc1)NC(=O)CN` (stereo not drawn), for which affinity on Dipeptidyl peptidase 1 [1] was put at a Ki of 0.0027 mM. Consider `COC(=O)/C=C/C(N)Cc1ccccc1` (stereo not drawn), for which the figures for the Ki in assay [2] and in assay [3] were 23.7 mM and 61 mM, respectively. Regarding `N#CC(N)Cc1ccccc1` (stereo not drawn), the Ki in assay [2] is 26.4 mM; in assay [3], 67 mM. Take `N=C(S)C(N)Cc1ccccc1` (stereo not drawn): the inhibition constant Ki entry in assay [4] was “No inhibition”. On to `NCC(=O)N[C@@H](Cc1ccccc1)C(N)=O` (H-Gly-Phe-NH2), for which the affinity on Dipeptidyl peptidase 1 [5], expressed as Ki, was 6.2 mM. `CC(=O)N[C@@H](Cc1ccccc1)C(=O)NCC(N)=O` (Ac-Phe-Gly-NH2) gave a Ki on Papain of 4.7 mM. With `COC(=O)/C=C/C(Cc1ccccc1)NC(=O)CN` (stereo not drawn), the inhibition constant Ki at Dipeptidyl peptidase 1 [1] is 0.22 mM. For the compound `CC(=O)NC(/C=C/S(C)(=O)=O)Cc1ccccc1` (stereo not drawn), the inhibition constant (Ki) on Chymotrypsinogen A was found to be 29.4 mM.

The compound `CC(=O)NC(Cc1ccccc1)C(=O)NCC(=N)S` (stereo not drawn) returned an inhibition constant (Ki) at Papain of 0.095 mM. For `NC(=O)C(N)Cc1ccccc1` (stereo not drawn), the Ki in assay [2] was 14.1 mM; in assay [3], 14.8 mM. `CC(=O)NC(Cc1ccccc1)C(=O)NCC#N` (stereo not drawn) displayed an inhibitory constant (Ki) on Papain of 0.0011 mM. The compound `CC(=O)NC(C#N)Cc1ccccc1` (stereo not drawn) had an inhibition constant Ki at Chymotrypsinogen A of 5.3 mM. This lies in the millimolar range.

On to `CS(=O)(=O)/C=C/C(N)Cc1ccccc1` (stereo not drawn), for which the inhibitory constant (Ki) in assay [2] was 8.8 mM; in assay [3], 3.7 mM. Take `CS(=O)(=O)/C=C/C(Cc1ccccc1)NC(=O)CN` (stereo not drawn): at Dipeptidyl peptidase 1 [1], the Ki is 0.18 mM.

On Papain, `C=CCNC(=O)C(Cc1ccccc1)NC(C)=O` (stereo not drawn) came in with an inhibition constant (Ki) of 9.2 mM. Consider `CC(=O)NC(Cc1ccccc1)C(N)=S` (stereo not drawn), for which the Ki on Chymotrypsinogen A is 23 mM. `COC(=O)CCCNC(=O)C(Cc1ccccc1)NC(C)=O` (stereo not drawn) gave an inhibition constant (Ki) on Papain of 19.5 mM.

These data come from ChEMBL document CHEMBL1123492, “Carboxyl-modified amino acids and peptides as protease inhibitors” (J Med Chem, 1986).
